Reference: PubChem BioAssay
Inconclusive results are not listed.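 How the source made its calls, unless noted: active means growth inhibition above 25% in both replicates, a cutoff set 3 SD above the mean; inconclusive means above 25% in only one replicate; inactive means the rest.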

Key:
[1] = OD615 S. cerevisiae growth inhibition, permissive medium, pilot counter-assay, permissive growth control for S. cerevisiae lifespan shortening project (AID 705); settings: OD615, 24 h, at 10 µM, hits give high values
Procedure, shortened: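 System: Engineered DeaD yeast | Buffer or medium: SC raffinose/galactose permissive medium | Doses: 10 µM single dose, 0.25% DMSO | Times: 24 h exposure, 30 °C | Measured by: OD615 turbidity read | Read-out: Yeast growth inhibition indicated by reduced 24 h OD615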

[2] = Restrictive medium S. cerevisiae growth inhibition, OD615, pilot screen of yeast lifespan reduction project, restrictive growth control (AID 706;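 active means growth inhibition above a set limit, 3 SD over mean compound inhibition, in both replicates, cut at about 43% in these data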;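 further: modified DeaD lifespan yeast strain shifted to restrictive glucose medium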); settings: OD615, 48 h, at 10 µM, hits give high values
Procedure, shortened: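 Assay system: engineered S. cerevisiae DeaD strain; Buffer or medium: CSMM-D glucose medium; Dosing: 10 µM compound, 0.25% DMSO; Times: cell pre-growth 4 h, compound exposure 48 h, 30 °C; Detection: absorbance (optical density) measured at 615 nm.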

[3] = viability gain of MRP-1-high H69AR cells under doxorubicin, pilot screen, MRP-1 activator project, CellTiter-Glo, duplicate (AID 807;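 active means viability increase at or above a cutoff of the median across tested compounds plus 3 SD, cut at about 8.5% in these data, passing the limit was not always enough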;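 further: compound pretreatment 18-22 h then 72 h combined with doxorubicin; 0% = doxorubicin alone and 100% = vehicle without doxorubicin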); settings: H69AR viability with doxorubicin, CellTiter-Glo luminescence; at 10 µM; hits give high values
[4] = growth suppression of beta-catenin knockout HCT116, pilot screen, human colon tumor cells (AID 823;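 active means cell viability at or below a set limit in both duplicate runs, the limit being the all-compound median minus 4 SD, cut at about 23% in these data, passing the limit was not always enough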;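 further: 0% = wells killed by 20 µM Hyamine and 100% = untreated DMSO cell wells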); settings: CellTiter-Glo, 60 h, at 10 µM, hits give low values
[5] = growth suppression of PTEN-deleted HCT116, pilot screen, cell-based, HCT116 clonal line, CellTiter-Glo (AID 824;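 active means viability at or below 27.92% in each of two runs, the all-compound median minus 4 SD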;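 further: 0% = 20 µM Hyamine control and 100% = vehicle cell control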); settings: 60 h, at 10 µM, hits give low values
[6] = inhibitors of the yeast RAM network, pilot screen, dse1pr::URA3 reporter, 5-FOA selection (AID 869;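 active means inhibition over a set limit, the all-compound mean plus 3 SD, in both replicate runs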;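 further: 0% = DMSO wells with no growth and 100% = 10 µM 1-NA-PP1 with full growth; RAM network block rescues cells from 5-FOA so hits raise OD615 growth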); settings: S. cerevisiae dse1pr::URA3 5-FOA growth, OD615, 2 d; at 10 µM; hits give high values; strain carries analog-sensitive mutant Cbk1 kinase
[7] = RAM signaling pathway blockade in yeast – S. cerevisiae, Pdr1DBD-CYC8 efflux-inhibited sensitized strain, primary screen (AID 1298;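 active means RAM network inhibition above 8.4% in each of two replicates, 3 SD over the compound average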;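 further: 0% = DMSO untreated cells without growth and 100% = 10 µM 1-NA-PP1 full growth; higher means more yeast growth rescued from 5-FOA killing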); settings: S. cerevisiae cbk1-as DSE1-URA3 strain, 5-FOA growth OD615, 2 d; at 50 µM; hits give high values

CCCCCCSc1nc2c(c(=O)[nH]c(=O)n2C)n1C
inactive: growth inhibition [1] -0.55% | growth inhibition [2] 22.7% | viability increase [3] -4.63% | viability [4] 82% | viability [5] 90.3% | inhibition [6] 0.395% | RAM network inhibition [7] 1.1%

COc1ccc(-n2nc3c(c2NC(=O)C24CC5CC(CC(C5)C2)C4)CS(=O)C3)cc1 (stereo unspecified)
inactive: growth inhibition [1] 1.36% | growth inhibition [2] 9.3% | viability increase [3] -0.78% | viability [4] 97.2% | viability [5] 93.5% | inhibition [6] -0.08% | RAM network inhibition [7] -1.31%

CC(=O)Nc1ccc2nc(-c3cccs3)[nH]c2c1
inactive: growth inhibition [1] -5.51% | growth inhibition [2] -15.4% | viability increase [3] -2.88% | viability [4] 97.8% | viability [5] 90.3% | inhibition [6] 2.38% | RAM network inhibition [7] 4.66%

Cc1nc2sc(C(c3cccs3)N3CCN(Cc4ccccc4)CC3)c(O)n2n1 (stereo unspecified)
inactive: growth inhibition [1] -7.44% | growth inhibition [2] -19.6% | viability increase [3] -1.47% | viability [4] 101% | viability [5] 89.8% | inhibition [6] -0.06% | RAM network inhibition [7] 4.97%

COc1ccc(NC(=O)CSc2nnc(-c3ccc(C)cc3)n2N)cc1
inactive: growth inhibition [1] -3.98% | growth inhibition [2] -4.99% | viability increase [3] 0.54% | viability [4] 100% | viability [5] 92.8% | inhibition [6] 1.1% | RAM network inhibition [7] 2.69%

O=C(CCN1CCc2ccccc2C1)Nc1ccccc1
inactive: growth inhibition [1] -6.32% | growth inhibition [2] -8.03% | viability increase [3] -4.06% | viability [4] 89.8% | viability [5] 89.3% | inhibition [6] 2.04% | RAM network inhibition [7] 2.39%

CN(C)c1nc(Oc2ccc(/C=N/O)cc2)nc(N(C)C)n1
inactive: growth inhibition [1] -9.5% | growth inhibition [2] 4.05% | viability increase [3] -2.72% | viability [4] 101% | viability [5] 85.1% | inhibition [6] 1.58% | RAM network inhibition [7] 2.8%

CCOc1ccc(C2CC(c3cccc(OC)c3)n3nc(N)nc3N2)cc1 (stereo unspecified)
inactive: growth inhibition [1] 0.02% | growth inhibition [2] 5.62% | viability increase [3] 0.88% | viability [4] 109% | viability [5] 92.3% | inhibition [6] 0.875% | RAM network inhibition [7] 4.58%

O=C(Cn1cc2c(n1)CCCCC2)NCCN1CCOCC1
inactive: growth inhibition [1] 7.15% | growth inhibition [2] 10.1% | viability increase [3] -0.25% | viability [4] 107% | viability [5] 97.3% | inhibition [6] 2% | RAM network inhibition [7] 2.18%

CCOC(=O)c1sc2nc3n(c(=O)c2c1C)CCCCC3
inactive: growth inhibition [1] -4.76% | growth inhibition [2] 5.75% | viability increase [3] 6.25% | viability [4] 87.5% | viability [5] 103% | inhibition [6] 0.475% | RAM network inhibition [7] 4.46%

CCN(CCCNC(=O)Cn1cc2c(n1)CCCC2)c1cccc(C)c1
inactive: growth inhibition [1] -4.97% | growth inhibition [2] 3.35% | viability increase [3] -3.77% | viability [4] 86% | viability [5] 81.5% | inhibition [6] 0.48% | RAM network inhibition [7] 4.45%

CC1CCc2c(sc3ncnc(NCCN4CCOCC4)c23)C1 (stereo unspecified)
inactive: growth inhibition [1] -7.6% | growth inhibition [2] -5.73% | viability increase [3] -6.47% | viability [4] 96.4% | viability [5] 95% | inhibition [6] 1.02% | RAM network inhibition [7] 5.28%

O=C(O)CCCNS(=O)(=O)c1ccc(F)cc1
inactive: growth inhibition [1] -5.7% | growth inhibition [2] -0.905% | viability increase [3] -1.33% | viability [4] 105% | viability [5] 101% | inhibition [6] 1.14% | RAM network inhibition [7] 0.11%

O=C(NCCN1CCOCC1)NC1(C(F)(F)F)Oc2ccccc2O1
inactive: growth inhibition [1] -11% | growth inhibition [2] 4.58% | viability increase [3] -4.99% | viability [4] 76.3% | viability [5] 84.5% | inhibition [6] 0.645% | RAM network inhibition [7] 0.82%

CCC(Oc1ccccc1)C(=O)Nc1cc(C)on1 (stereo unspecified)
inactive: growth inhibition [1] -8.55% | growth inhibition [2] -7.2% | viability increase [3] -0.57% | viability [4] 108% | viability [5] 90.2% | inhibition [6] 0.86% | RAM network inhibition [7] 0.2%

CC(C)Sc1nc2c(cnn2-c2ccc(F)cc2)c(=O)[nH]1
inactive: growth inhibition [1] -8.33% | growth inhibition [2] -1.79% | viability increase [3] -3.72% | viability [4] 90.7% | viability [5] 97.3% | inhibition [6] 0.795% | RAM network inhibition [7] 3.54%

CCC(Sc1nc(=O)cc(N)n1CCc1ccccc1)C(=O)Nc1cc(C)on1 (stereo unspecified)
inactive: growth inhibition [1] -3.68% | growth inhibition [2] -7.75% | viability increase [3] -1.78% | viability [4] 104% | viability [5] 95.7% | inhibition [6] 1.33% | RAM network inhibition [7] 6.71%

CC(C)(C)n1nc2c(c1NC(=O)c1ccccc1F)CS(=O)C2 (stereo unspecified)
inactive: growth inhibition [1] 1.35% | growth inhibition [2] 0.655% | viability increase [3] 0.62% | viability [4] 101% | viability [5] 101% | inhibition [6] 1.66% | RAM network inhibition [7] 1.67%

COc1ccc(C(=O)NCc2cn3ccsc3n2)cc1OC
inactive: growth inhibition [1] -9.73% | growth inhibition [2] -1.42% | viability increase [3] -1.54% | viability [4] 105% | viability [5] 94.6% | inhibition [6] 2.29% | RAM network inhibition [7] 2.63%

C=CCNc1nc2c(c(=O)n(C)c(=O)n2C)n1Cc1ccc(F)cc1
inactive: growth inhibition [1] -0.85% | growth inhibition [2] -2.67% | viability increase [3] -2.03% | viability [4] 63.3% | viability [5] 66.9% | inhibition [6] 0.835% | RAM network inhibition [7] 2.3%

COCCNC(=O)Cn1cnc2sc(C)c(S(=O)(=O)N3CCC(C)CC3)c2c1=O
inactive: growth inhibition [1] -5.23% | growth inhibition [2] -3.64% | viability increase [3] 0.05% | viability [4] 100% | viability [5] 100% | inhibition [6] 1.68% | RAM network inhibition [7] 5.34%

N#CCc1ccc(NS(=O)(=O)c2ccc(N3CCCC3=O)cc2)cc1
inactive: growth inhibition [1] -10.7% | growth inhibition [2] -7.71% | viability increase [3] -0.69% | viability [4] 89.8% | viability [5] 88% | inhibition [6] 2.58% | RAM network inhibition [7] 0.32%

Brc1ccc(-c2nnc3sc(CNCc4ccc5c(c4)OCO5)cn23)cc1
inactive: growth inhibition [1] 5.46% | growth inhibition [2] 20.8% | viability increase [3] -0.67% | viability [4] 99.6% | viability [5] 99.8% | inhibition [6] 1.17% | RAM network inhibition [7] 1.64%
